Data: ChEMBL document CHEMBL4825685, “Structure activity relationship (SAR) study identifies a quinoxaline urea analog that modulates IKKβ phosphorylation for pancreatic cancer therapy” (Eur J Med Chem, 2021)
One block for each compound: values may come before it. Calls of active or inactive are those of the source. The calls are words filed in the database; no cut-off is given here.

How the values were obtained:
MIA PaCa-2 [1] = experiment: Antitumor activity against human MIA PaCa-2 cells xenografted in Foxn1nu athymic nude mouse assessed as reduction in tumor volume at 15 mg/kg, ip administered every 3 days for 4 weeks by digital caliper method relative to control; type: functional; parameters: scale not given: the % may be the effect or the level left
Summary of the method: (§1)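 MiaPaCa2 cells (2.5 × 10⁶, mixed 2:1 with Matrigel) implanted subcutaneously in left flank; randomised 20 days later (n = 6/group). Gemcitabine 15 mg/kg i.p. every 72 h against vehicle (100 µl daily orally). Tumour volume measured every 3 days by caliper as 1/2 × length × width² (mm³); mice sacrificed after 27th treatment day and tumours weighed; unpaired Student's t-test.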

MIA PaCa-2 [2] = experiment: Antitumor activity against human MIA PaCa-2 cells xenografted in Foxn1nu athymic nude mouse assessed as reduction in tumor weight at 15 mg/kg, ip administered every 3 days for 4 weeks […]; type: functional; parameters: scale not given: the % may be the effect or the level left; summary of the method: as §1
MIA PaCa-2 [3] = experiment: Induction of apoptosis in human MIA PaCa-2 cells assessed as increase in caspase 3/7 activation at 10 uM incubated for 24 hrs by Caspase-Glo assay; type: functional, cell-based
Summary of the method: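 MiaPaCa2 cells (2.5 × 10⁴/well) attached overnight, then treated 24 h at 0.1% final DMSO. alamarBlue added at 21 h for 3 h and fluorescence read at 560/590. Caspase-Glo luminescence read 2 h later. Luminescence ×100/fluorescence normalized to DMSO average, n = 3.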

[4] = Cmax in CD1 mouse at 20 mg/kg, po measured up to 24 hrs measured by LC/MS-MS analysis; type: ADME, organism-based; parameters: route oral, dose 20 mg/kg, time <=24; details: in vivo
Summary of the method: (§2)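 Oral 20 mg/kg given in DMSO:PEG400:H2O 1:4:5. Mice killed at 0.083, 0.25, 0.5, 1, 2, 4, 8 and 24 h and plasma analysed by LC/MS/MS with a carbamazepine internal standard. Parameters derived by non-compartmental analysis.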

[5] = AUClast in CD1 mouse at 20 mg/kg, po measured up to 24 hrs measured by LC/MS-MS analysis; type: ADME, organism-based; parameters: route oral, dose 20 mg/kg, time <=24; details: in vivo; summary of the method: as §2
[6] = Tmax in CD1 mouse at 20 mg/kg, po measured up to 24 hrs measured by LC/MS-MS analysis; type: ADME, organism-based; details: in vivo; summary of the method: as §2
[7] = Oral bioavailability in CD1 mouse at 20 mg/kg measured up to 24 hrs measured by LC/MS-MS analysis; type: ADME, organism-based; details: in vivo
Summary of the method: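 %F taken from oral (20 mg/kg, DMSO:PEG400:H2O 1:4:5) and intravenous (10 mg/kg, DMSO:PEG400:H2O 1:5:4) AUC0-∞. Plasma sampled from 0.083 to 24 h and quantified by LC/MS/MS with a carbamazepine internal standard. Non-compartmental analysis.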

[8] = target: T1, Inhibitor of nuclear factor kappa-B kinase subunit beta (Homo sapiens, UniProt O14920); experiment: Inhibition of TNFalpha-induced IKKbeta mediated NF-kappaB activation in human Pancreatic cancer cells by luciferase reporter gene assay; parameters: species or system Pancreatic cancer cell
T1 sequence (O14920 whole entry): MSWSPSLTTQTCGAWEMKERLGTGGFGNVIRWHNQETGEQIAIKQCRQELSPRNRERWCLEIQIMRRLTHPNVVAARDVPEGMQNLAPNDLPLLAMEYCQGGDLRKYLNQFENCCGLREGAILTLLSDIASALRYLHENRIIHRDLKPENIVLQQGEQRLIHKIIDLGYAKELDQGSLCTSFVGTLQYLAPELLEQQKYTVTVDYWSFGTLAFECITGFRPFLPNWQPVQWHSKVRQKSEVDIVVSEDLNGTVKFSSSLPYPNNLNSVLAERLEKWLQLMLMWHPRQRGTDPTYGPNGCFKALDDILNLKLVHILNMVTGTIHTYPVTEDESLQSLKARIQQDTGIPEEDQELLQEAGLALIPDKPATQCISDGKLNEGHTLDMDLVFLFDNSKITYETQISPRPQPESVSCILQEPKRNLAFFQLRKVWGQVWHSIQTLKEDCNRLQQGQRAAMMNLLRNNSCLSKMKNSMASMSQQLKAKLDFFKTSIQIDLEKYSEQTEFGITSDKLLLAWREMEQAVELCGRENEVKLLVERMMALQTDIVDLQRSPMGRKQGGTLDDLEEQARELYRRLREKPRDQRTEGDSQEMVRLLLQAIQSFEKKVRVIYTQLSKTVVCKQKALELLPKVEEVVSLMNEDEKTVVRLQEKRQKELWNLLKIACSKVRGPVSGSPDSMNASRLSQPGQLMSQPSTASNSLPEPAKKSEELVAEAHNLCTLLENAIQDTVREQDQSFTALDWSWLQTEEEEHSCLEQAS

[9] = MRT (0 to infinity) in CD1 mouse at 20 mg/kg, po measured up to 24 hrs measured by LC/MS-MS analysis; type: ADME, organism-based; details: in vivo; summary of the method: as §2
[10] = AUC (0 to infinity) in CD1 mouse at 20 mg/kg, po measured up to 24 hrs measured by LC/MS-MS analysis; type: ADME, organism-based; parameters: route oral, dose 20 mg/kg, time <=24; details: in vivo; summary of the method: as §2
[11] = Half life in CD1 mouse at 20 mg/kg, po measured up to 24 hrs measured by LC/MS-MS analysis; type: ADME, organism-based; details: in vivo; summary of the method: as §2

Compound: Nc1ccn([C@@H]2O[C@H](CO)[C@@H](O)C2(F)F)c(=O)n1 [GEMCITABINE]
Activity (MIA PaCa-2 [1]): 45% | Activity (MIA PaCa-2 [2]): 45%

Compound: Cc1cc(NC(=O)Nc2ccc3ncc(-c4cnn(C)c4)nc3c2)ccc1F
Activity (MIA PaCa-2 [3]): inactive

Compound: Cn1cc(-c2cnc3ccc(NC(=O)Nc4cccc(C(F)(F)F)c4)cc3n2)cn1
Activity (MIA PaCa-2 [3]): inactive

Cmax [4]: 300 ng/mL | AUC(0-t) at 24 h [5]: 1630 ng·h/mL | Tmax [6]: 2.5 h | bioavailability [7]: 3.1% | IC50 [8]: 8.4 µM | MRT inf [9]: 5.2 h | AUC(0-inf) [10]: 1860 ng·h/mL | half-life [11]: 2 h
Compound: O=C(Nc1ccc(Br)cc1)Nc1ccc2nc(-c3ccco3)c(-c3ccco3)nc2c1
Activity (MIA PaCa-2 [3]): inactive
